Among the data in ChEMBL document CHEMBL3272287, “Synthesis and biological activity of new 2-substituted analogs of fluphenazine” (1976) are ED50 and Ratio values, retold here.

What all share (type): functional
The test system of assay [1] is Mus musculus. The assay can be described thus: Cataleptogenic potency in iv dosed albino mouse assessed as reversal of imposed position administered 4 doses at quarter log intervals measured 60 to 180 mins post dose. The essentials: (§1)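 Male albino mice (20–25 g), six per dose, given intravenous aqueous solutions (PEG 200 for one analog). Distilled water served as the negative control. About four doses were spaced at quarter-log intervals, chosen from a preliminary gross observation screen. At 60, 120 and 180 min, mice were placed with forepaws elevated 5 cm and each forepaw was scored, maximum 3. Three observers scored the mice. CD50 came from probit analysis, with doses as free base. Relative potency was calculated against fluphenazine as 1.0.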

In assay [2] the test system is Mus musculus. As to the kind of experiment: Cataleptogenic potency in iv dosed albino mouse assessed as reversal of imposed position administered 4 doses at quarter log intervals measured 60 to 180 mins post dose relative to fluphenazine. The essentials:
as §1

The test system of assay [3] is Rattus norvegicus. The assay can be described thus: Cataleptogenic potency in im dosed albino rat assessed as reversal of imposed position administered 4 doses at quarter log intervals measured 60 to 180 mins post dose. The method in brief: (§2)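 Male albino rats (about 180 g average), groups of six, each given a single intramuscular injection into the gastrocnemius, about 0.1 ml/kg. Saline-injected controls. One observer scored forepaw-elevation catalepsy. CD50 was the dose giving 50% of the maximum catalepsy score (9 of 18 points), estimated by probit analysis. Doses were expressed as free base. Relative potency was calculated against fluphenazine as 1.0.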

Assay [4] relates to Rattus norvegicus. As to the kind of experiment: Cataleptogenic potency in im dosed albino rat assessed as reversal of imposed position administered 4 doses at quarter log intervals measured 60 to 180 mins post dose relative to fluphenazine. The essentials: as §2

Turning to `O=[N+]([O-])c1ccc2c(c1)N(CCCN1CCN(CCO)CC1)c1ccccc1S2`, the figures for the median effective dose (ED50) with Mus musculus [1] and in the assay on Rattus norvegicus [3] were 2.2 µmol/kg and 0.17 µmol/kg, respectively. Moreover, the Ratio in the assay on Mus musculus [2] stood at 0.92; with Rattus norvegicus [4] it was 3.2.
As for `N#CC(C#N)=Cc1ccc2c(c1)N(CCCN1CCN(CCO)CC1)c1ccccc1S2`, in the assay on Mus musculus [1], the ED50 was 28 µmol/kg. Further, the Ratio with Mus musculus [2] turned out to be 0.078.
Consider `O=[N+]([O-])/C=C/c1ccc2c(c1)N(CCCN1CCN(CCO)CC1)c1ccccc1S2`, for which the ED50 in the assay with Mus musculus [1] was above 57 µmol/kg. Besides, the Ratio with Mus musculus [2] is given as below 0.011.
Turning to `N#Cc1ccc2c(c1)N(CCCN1CCN(CCO)CC1)c1ccccc1S2`, the ED50 in the assay with Mus musculus [1] was 0.41 µmol/kg; in the assay with Rattus norvegicus [3], 0.61 µmol/kg. Also, the Ratio in the assay on Mus musculus [2] is 0.7; in the assay with Rattus norvegicus [4], 0.65.
Consider `OCCN1CCN(CCCN2c3ccccc3Sc3ccc(C(F)(F)F)cc32)CC1` [FLUPHENAZINE], for which the ED50 was 0.29 µmol/kg in the assay on Mus musculus [1] and 0.39 µmol/kg in the assay with Rattus norvegicus [3].

One may read the ED50 as the dose at which the effect has come halfway, by size or by number of responders.
